Assay results taken from article PMC9271465 (ESMO Open, 2022).

Assay: phase I dose-escalation: safety and tolerability
Assay type: in vivo, patients
Procedure, shortened: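 Patients receiving ≥1 oral dose (25–300 mg/day) formed the safety set. Dosing was a single dose on day 1, then 21-day continuous daily dosing after 7 days. AEs graded by CTCAE v4.03. DLT window ran from day 1 of cycle 0 to day 21 of cycle 1 (28 days). ECGs were taken before and 1, 2, 4, 6, 10 and 24 h after the first dose.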

## C=CC(=O)Nc1cc(Nc2ncc(Cl)c(Nc3ccccc3C(=O)C(=O)N(C)C)n2)c(OC)cc1N1CCN(C)CC1 [BPI-15086]
25 mg/day (n = 1)
  TRAE, Grade 3 and 4: Hyperglycemia: 0 n (%)
  TRAE, Grade 3 and 4: any: 0 n (%)
  TRAE, all grades: Anemia: 0 n (%)
  TRAE, all grades: Decreased appetite: 1 (100.0) n (%)
  TRAE, all grades: Decreased total protein: 0 n (%)
  TRAE, all grades: Diarrhea: 0 n (%)
  TRAE, all grades: Elevated ALT: 0 n (%)
  TRAE, all grades: Elevated blood glucose: 0 n (%)
  TRAE, all grades: Elevated blood triglycerides: 0 n (%)
  TRAE, all grades: Elevated blood uric acid: 0 n (%)
  TRAE, all grades: Elevated conjugated bilirubin: 0 n (%)
  TRAE, all grades: Elevated serum creatinine: 0 n (%)
  TRAE, all grades: Elevated γ-glutamyltransferase: 0 n (%)
  TRAE, all grades: Hyperglycemia: 0 n (%)
  TRAE, all grades: Hypoalbuminemia: 0 n (%)
  TRAE, all grades: Nausea: 0 n (%)
  TRAE, all grades: Proteinuria: 0 n (%)
  TRAE, all grades: Vomiting: 0 n (%)
  TRAE, all grades: any: 1 (100.0) n (%)
50 mg/day (n = 3)
  TRAE, Grade 3 and 4: Hyperglycemia: 0 n (%)
  TRAE, Grade 3 and 4: any: 0 n (%)
  TRAE, all grades: Anemia: 0 n (%)
  TRAE, all grades: Decreased appetite: 0 n (%)
  TRAE, all grades: Decreased total protein: 0 n (%)
  TRAE, all grades: Diarrhea: 0 n (%)
  TRAE, all grades: Elevated ALT: 0 n (%)
  TRAE, all grades: Elevated blood glucose: 1 (33.3) n (%)
  TRAE, all grades: Elevated blood triglycerides: 0 n (%)
  TRAE, all grades: Elevated blood uric acid: 0 n (%)
  TRAE, all grades: Elevated conjugated bilirubin: 0 n (%)
  TRAE, all grades: Elevated serum creatinine: 1 (33.3) n (%)
  TRAE, all grades: Elevated γ-glutamyltransferase: 0 n (%)
  TRAE, all grades: Hyperglycemia: 0 n (%)
  TRAE, all grades: Hypoalbuminemia: 0 n (%)
  TRAE, all grades: Nausea: 1 (33.3) n (%)
  TRAE, all grades: Proteinuria: 0 n (%)
  TRAE, all grades: Vomiting: 0 n (%)
  TRAE, all grades: any: 2 (66.7) n (%)
100 mg/day (n = 3)
  TRAE, Grade 3 and 4: Hyperglycemia: 0 n (%)
  TRAE, Grade 3 and 4: any: 0 n (%)
  TRAE, all grades: Anemia: 0 n (%)
  TRAE, all grades: Decreased appetite: 0 n (%)
  TRAE, all grades: Decreased total protein: 1 (33.3) n (%)
  TRAE, all grades: Diarrhea: 0 n (%)
  TRAE, all grades: Elevated ALT: 0 n (%)
  TRAE, all grades: Elevated blood glucose: 0 n (%)
  TRAE, all grades: Elevated blood triglycerides: 0 n (%)
  TRAE, all grades: Elevated blood uric acid: 1 (33.3) n (%)
  TRAE, all grades: Elevated conjugated bilirubin: 0 n (%)
  TRAE, all grades: Elevated serum creatinine: 1 (33.3) n (%)
  TRAE, all grades: Elevated γ-glutamyltransferase: 0 n (%)
  TRAE, all grades: Hyperglycemia: 0 n (%)
  TRAE, all grades: Hypoalbuminemia: 0 n (%)
  TRAE, all grades: Nausea: 1 (33.3) n (%)
  TRAE, all grades: Proteinuria: 0 n (%)
  TRAE, all grades: Vomiting: 1 (33.3) n (%)
  TRAE, all grades: any: 3 (100.0) n (%)
200 mg/day (n = 7)
  TRAE, Grade 3 and 4: Hyperglycemia: 0 n (%)
  TRAE, Grade 3 and 4: any: 0 n (%)
  TRAE, all grades: Anemia: 3 (42.9) n (%)
  TRAE, all grades: Decreased appetite: 1 (14.3) n (%)
  TRAE, all grades: Decreased total protein: 2 (28.6) n (%)
  TRAE, all grades: Diarrhea: 2 (28.6) n (%)
  TRAE, all grades: Elevated ALT: 1 (14.3) n (%)
  TRAE, all grades: Elevated blood glucose: 2 (28.6) n (%)
  TRAE, all grades: Elevated blood triglycerides: 2 (28.6) n (%)
  TRAE, all grades: Elevated blood uric acid: 3 (42.9) n (%)
  TRAE, all grades: Elevated conjugated bilirubin: 2 (28.6) n (%)
  TRAE, all grades: Elevated serum creatinine: 2 (28.6) n (%)
  TRAE, all grades: Elevated γ-glutamyltransferase: 2 (28.6) n (%)
  TRAE, all grades: Hyperglycemia: 0 n (%)
  TRAE, all grades: Hypoalbuminemia: 5 (71.4) n (%)
  TRAE, all grades: Nausea: 1 (14.3) n (%)
  TRAE, all grades: Proteinuria: 3 (42.9) n (%)
  TRAE, all grades: Vomiting: 1 (14.3) n (%)
  TRAE, all grades: any: 7 (100.0) n (%)
300 mg/day (n = 3)
  TRAE, Grade 3 and 4: Hyperglycemia: 1 (33.3) n (%)
  TRAE, Grade 3 and 4: any: 1 (33.3) n (%)
  TRAE, all grades: Anemia: 0 n (%)
  TRAE, all grades: Decreased appetite: 3 (100.0) n (%)
  TRAE, all grades: Decreased total protein: 0 n (%)
  TRAE, all grades: Diarrhea: 1 (33.3) n (%)
  TRAE, all grades: Elevated ALT: 1 (33.3) n (%)
  TRAE, all grades: Elevated blood glucose: 0 n (%)
  TRAE, all grades: Elevated blood triglycerides: 0 n (%)
  TRAE, all grades: Elevated blood uric acid: 0 n (%)
  TRAE, all grades: Elevated conjugated bilirubin: 0 n (%)
  TRAE, all grades: Elevated serum creatinine: 0 n (%)
  TRAE, all grades: Elevated γ-glutamyltransferase: 0 n (%)
  TRAE, all grades: Hyperglycemia: 3 (100.0) n (%)
  TRAE, all grades: Hypoalbuminemia: 0 n (%)
  TRAE, all grades: Nausea: 3 (100.0) n (%)
  TRAE, all grades: Proteinuria: 0 n (%)
  TRAE, all grades: Vomiting: 2 (66.7) n (%)
  TRAE, all grades: any: 3 (100.0) n (%)
25-300 mg/day
  maximum tolerated dose (MTD): not reached
28-day evaluation period, any dose level 25-300 mg/day
  dose-limiting toxicities (DLTs): No DLTs were observed
300-mg/day group
  treatment-related serious AE (hyperglycemia), patients: one
All (n = 17)
  TRAE, Grade 3 and 4: Hyperglycemia: 1 (5.9) n (%)
  TRAE, Grade 3 and 4: any: 1 (5.9) n (%)
  TRAE, all grades: Anemia: 3 (17.6) n (%)
  TRAE, all grades: Decreased appetite: 5 (29.4) n (%)
  TRAE, all grades: Decreased total protein: 3 (17.6) n (%)
  TRAE, all grades: Diarrhea: 3 (17.6) n (%)
  TRAE, all grades: Elevated ALT: 2 (11.8) n (%)
  TRAE, all grades: Elevated blood glucose: 3 (17.6) n (%)
  TRAE, all grades: Elevated blood triglycerides: 2 (11.8) n (%)
  TRAE, all grades: Elevated blood uric acid: 4 (23.5) n (%)
  TRAE, all grades: Elevated conjugated bilirubin: 2 (11.8) n (%)
  TRAE, all grades: Elevated serum creatinine: 4 (23.5) n (%)
  TRAE, all grades: Elevated γ-glutamyltransferase: 2 (11.8) n (%)
  TRAE, all grades: Hyperglycemia: 3 (17.6) n (%)
  TRAE, all grades: Hypoalbuminemia: 5 (29.4) n (%)
  TRAE, all grades: Nausea: 6 (35.3) n (%)
  TRAE, all grades: Proteinuria: 3 (17.6) n (%)
  TRAE, all grades: Vomiting: 4 (23.5) n (%)
  TRAE, all grades: any: 16 (94.1) n (%)
All 17 patients
  AEs leading to drug discontinuation: no adverse events (AEs) causing drug discontinuation were seen
  TRAE: anemia, patients: 17.6%
  TRAE: decreased appetite, patients: 29.4%
  TRAE: decreased total protein, patients: 17.6%
  TRAE: diarrhea, patients: 17.6%
  TRAE: elevated alanine aminotransferase, patients: 11.8%
  TRAE: elevated blood glucose, patients: 17.6%
  TRAE: elevated blood triglycerides, patients: 11.8%
  TRAE: elevated blood uric acid, patients: 23.5%
  TRAE: elevated conjugated bilirubin, patients: 11.8%
  TRAE: elevated serum creatinine, patients: 23.5%
  TRAE: elevated γ-glutamyltransferase, patients: 11.8%
  TRAE: hyperglycemia, patients: 17.6%
  TRAE: hypoalbuminemia, patients: 29.4%
  TRAE: nausea, patients: 35.3%
  TRAE: proteinuria, patients: 17.6%
  TRAE: vomiting, patients: 23.5%
  patients with diarrhea: 3/17
  patients with rash/pruritis: no patient
All 17 patients (two patients)
  Serious AEs, patients: 11.8%
